Measured values from PMC5116011 (The Journal of antibiotics, 2016).
≈ marks a conversion by molar mass, not a printed value. Where two headings read alike, the source gives them in different places.

Columns and labels:
[1] = system: B. anthracis sterne; experiment: microbe, parasite or virus in culture; type: cell-based; details: Bacillus anthracis, read-out: MIC BA
[2] = system: S. aureus -ATCC29213 (MSSA); experiment: MIC, microbroth dilution in Mueller-Hinton broth; type: cell-based; details: Staphylococcus aureus, read-out: MIC MSSA
Method in brief: (§1)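 CLSI broth microdilution in cation-adjusted Mueller-Hinton broth. Inocula were grown from MH agar colonies in MH broth, with a final inoculum of 10^5 CFU/ml. Test compound final range was 200–0.2 µg/ml, incubated 37°C for 18–20 h. MIC was the lowest concentration preventing visible growth. Runs were at least duplicate, and the mean MIC was reported.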

[3] = system: S. pneumoniae R6; experiment: MIC, microbroth dilution in Mueller-Hinton broth; type: cell-based; details: Streptococcus pneumoniae, R6, read-out: MIC SP
Method in brief: as §1

[4] = system: E. coli BW25113; experiment: MIC, microbroth dilution in Mueller-Hinton broth; type: cell-based, Escherichia coli; details: for MIC EC MH+BP/CCCP: MH broth with 30 µg/ml 2,2′-bipyridyl and 50 µg/ml CCCP; for MIC EC +: with clavulanic acid (6µg/ml); for MIC: Escherichia coli, BW25113, read-out: MIC EC, E. coli BW25113
[5] = system: E. coli BW25113 ΔtolC derivative JW5503-1; experiment: MIC, microbroth dilution in Mueller-Hinton broth; type: cell-based, Escherichia coli; details: for MIC: Escherichia coli
[6] = system: E. coli BW25113 ΔampC derivative JW4111-2; type: cell-based, Escherichia coli; details: for MIC: Escherichia coli, BW25113, read-out: MIC ECΔampC −
[7] = system: S. pyogenes ATCC700294; experiment: MIC, microbroth dilution in Mueller-Hinton broth; type: cell-based; details: Streptococcus pyogenes, ATCC700294, read-out: MIC SPy
Method in brief: as §1

[8] = system: P. aeruginosa PA01; experiment: MIC, microbroth dilution in Mueller-Hinton broth; type: cell-based, Pseudomonas aeruginosa; details: for MIC PA MH+BP/CCCP / MIC PA +: P. aeruginosa PA01; for MIC PA MH+BP/CCCP: MH broth with 30 µg/ml 2,2′-bipyridyl and 50 µg/ml CCCP; for MIC PA +: with clavulanic acid (6µg/ml); for MIC: Pseudomonas aeruginosa
[9] = system: P. mirabilis ATCC 25933; experiment: MIC, microbroth dilution in Mueller-Hinton broth; type: cell-based; details: Proteus mirabilis, ATCC25933, read-out: MIC PM
[10] = system: S. aureus NRS 70 (MRSA); experiment: MIC, microbroth dilution in Mueller-Hinton broth; type: cell-based; details: Staphylococcus aureus, MRSA|NRS70, read-out: MIC MRSA
Method in brief: as §1

[11] = system: B. subtilis ATCC23857; experiment: MIC, microbroth dilution in Mueller-Hinton broth; type: cell-based; details: Bacillus subtilis, ATCC23857, read-out: MIC BS
Method in brief: as §1

[12] = system: E. faecalis ATCC33186; experiment: MIC, microbroth dilution in Mueller-Hinton broth; type: cell-based; details: Enterococcus faecalis, ATCC33186, read-out: MIC EF
Method in brief: as §1

[13] = system: P. vulgaris ATCC 33420; experiment: MIC, microbroth dilution in Mueller-Hinton broth; type: cell-based; details: Proteus vulgaris, ATCC33420, read-out: MIC PV
[14] = BW25113, read-out: MIC ECΔtolC MH
[15] = BW25113, read-out: MIC ECΔtolC MH+BP

| Compound | MIC [1] [µg/mL] | MIC [2] [µg/mL] | MIC [3] [µg/mL] | MIC EC MH+BP/CCCP ([4]; E. coli BW25113) [µg/mL] | MIC EC + ([4]; E. coli BW25113) [µg/mL] | MIC ([4]; Mueller-Hinton broth (Table 2)) [µg/mL] | MIC [5, 15] [µg/mL] | MIC [6] [µg/mL] | MIC ECΔampC + [6] [µg/mL] | MIC [7] [µg/mL] | MIC PA MH+BP/CCCP [8] [µg/mL] | MIC PA + [8] [µg/mL] | MIC ([8]; PA01, read-out: MIC PA) [µg/mL] | MIC ([8]; PA01, read-out: MIC PA MH) [µg/mL] | MIC ([8]; PA01, read-out: MIC PA MH+BP) [µg/mL] | MIC ([8]; PA01, read-out: MIC PA MH+CCCP) [µg/mL] | MIC [9] [µg/mL] | MIC [10] [µg/mL] | MIC [11] [µg/mL] | MIC [12] [µg/mL] | further results |
| --- | --- | --- | --- | --- | --- | --- | --- | --- | --- | --- | --- | --- | --- | --- | --- | --- | --- | --- | --- | --- | --- |
| CC1(C)SC2C(NC(=O)C(NC(=O)C3=C(O)CN(c4ccccc4)C3=O)c3ccccc3)C(=O)N2C1C(=O)O (centres unmarked) [Compound 2919] | 3.13 (≈ 5.68 µM) | 0.78 (≈ 1.42 µM) | < 0.2 | 25 (≈ 45.4 µM) | 50 | 6.25 to 12.5 (≈ 11.4 to 22.7 µM) | 3.13 (≈ 5.68 µM) | 12.5 (≈ 22.7 µM) | 6.25 | 0.78 (≈ 1.42 µM) | 12.5 (≈ 22.7 µM) | 12.5 | 50 (≈ 90.8 µM) | 50 (≈ 90.8 µM) | 50 (≈ 90.8 µM) | 25 (≈ 45.4 µM) | 50 (≈ 90.8 µM) | 50 (≈ 90.8 µM) | 1.56 (≈ 2.83 µM) | 25 (≈ 45.4 µM) | MIC EC ([4]; E. coli BW25113, Mueller-Hinton broth (Table 2)): 12.5 µg/mL (≈ 22.7 µM); MIC ([5]; BW25113, read-out: MIC ECΔtolC): 3.13 µg/mL (≈ 5.68 µM); MIC [5, 14]: 6.25 µg/mL (≈ 11.4 µM); MIC ECΔtolC MH+BP/CCCP ([5]; {}): 1.56 µg/mL (≈ 2.83 µM); MIC ECΔtolC MH+CCCP ([5]; {}): 3.13 µg/mL (≈ 5.68 µM); MIC [13]: 25 µg/mL (≈ 45.4 µM) |
| CC1NC(=O)C(C(=O)NC(C(=O)NC2C(=O)N3C2SC(C)(C)C3C(=O)O)c2ccccc2)=C1O (centres unmarked) [Compound 2746] | 1.56 (≈ 3.19 µM) | 1.56 (≈ 3.19 µM) | 0.39 (≈ 0.798 µM) | 12.5 (≈ 25.6 µM) | 50 | 200 (≈ 409 µM) | 6.25 (≈ 12.8 µM) | 50 (≈ 102 µM) | 25 | 0.39 (≈ 0.798 µM) | 12.5 (≈ 25.6 µM) | 25 | 50 (≈ 102 µM) | 50 (≈ 102 µM) | 50 (≈ 102 µM) | 12.5 (≈ 25.6 µM) | 3.13 (≈ 6.41 µM) | 50 (≈ 102 µM) | 3.13 (≈ 6.41 µM) | 25 (≈ 51.2 µM) | MIC ECΔtolC MH+BP/CCCP ([5]; {}): 1.56 µg/mL (≈ 3.19 µM); MIC ECΔtolC MH+CCCP ([5]; {}): 3.13 µg/mL (≈ 6.41 µM); MIC ([8]; PA01, read-out: MIC PA −): 50 µg/mL (≈ 102 µM); MIC [13]: 100 µg/mL (≈ 205 µM) |
| CC(C)CC1NC(=O)C(C(=O)NC(C(=O)NC2C(=O)N3C2SC(C)(C)C3C(=O)O)c2ccccc2)=C1O (centres unmarked) [Compound 1903] | 3.13 (≈ 5.9 µM) | 0.78 (≈ 1.47 µM) | 0.39 (≈ 0.735 µM) | 12.5 (≈ 23.6 µM) | 12.5 | 50 (≈ 94.2 µM) | 1.56 (≈ 2.94 µM) | 6.25 (≈ 11.8 µM) | 1.56 | 0.39 (≈ 0.735 µM) | 1.56 (≈ 2.94 µM) | 6.25 | 12.5 (≈ 23.6 µM) | 12.5 (≈ 23.6 µM) | 12.5 (≈ 23.6 µM) | 3.13 (≈ 5.9 µM) | 12.5 (≈ 23.6 µM) | 25 (≈ 47.1 µM) | 1.56 (≈ 2.94 µM) | 25 (≈ 47.1 µM) | MIC ECΔtolC MH+CCCP ([5]; E. coli BW25113 ΔtolC JW5503-1, MH broth containing 50 µg/ml CCCP): 1.56 µg/mL (≈ 2.94 µM); MIC ([5]; BW25113, read-out: MIC ECΔtolC): 6.25 µg/mL (≈ 11.8 µM); MIC [5, 14]: 6.2 µg/mL (≈ 11.7 µM); MIC ([8]; PA01, read-out: MIC PA −): 12.5 µg/mL (≈ 23.6 µM); MIC [13]: 25 µg/mL (≈ 47.1 µM) |
| CC1(C)SC2C(NC(=O)C(NC(=O)C3=C(O)C(c4ccccc4)NC3=O)c3ccccc3)C(=O)N2C1C(=O)O (centres unmarked) [Compound 2745] | 6.25 (≈ 11.4 µM) | 0.78 (≈ 1.42 µM) | 0.39 (≈ 0.708 µM) | 12.5 (≈ 22.7 µM) | 12.5 | 100 (≈ 182 µM) | 1.56 (≈ 2.83 µM) | 6.25 (≈ 11.4 µM) | 6.25 | 0.78 (≈ 1.42 µM) | 12.5 (≈ 22.7 µM) | 25 | 25 (≈ 45.4 µM) | 25 (≈ 45.4 µM) | 50 (≈ 90.8 µM) | 12.5 (≈ 22.7 µM) | 3.13 (≈ 5.68 µM) | 25 (≈ 45.4 µM) | 3.13 (≈ 5.68 µM) | 12.5 (≈ 22.7 µM) | MIC ([5]; BW25113, read-out: MIC ECΔtolC): 3.13 µg/mL (≈ 5.68 µM); MIC [5, 14]: 3.13 µg/mL (≈ 5.68 µM); MIC ECΔtolC MH+BP/CCCP ([5]; {}): 0.78 µg/mL (≈ 1.42 µM); MIC ECΔtolC MH+CCCP ([5]; {}): 1.56 µg/mL (≈ 2.83 µM); MIC ([8]; PA01, read-out: MIC PA −): 25 µg/mL (≈ 45.4 µM); MIC [13]: 12.5 µg/mL (≈ 22.7 µM) |
